ChEMBL document CHEMBL3822410, “Novel substituted isoxazole FXR agonists with cyclopropyl, hydroxycyclobutyl and hydroxyazetidinyl linkers: Understanding and improving key determinants of pharmacological properties” (Bioorg Med Chem Lett, 2016)
Converted amounts (≈) assume the structure as drawn. The source made the active and inactive calls. No cut-off for these calls is given here.

Columns and labels:
Bile acid receptor [1] = target: T1, Bile acid receptor (Homo sapiens, UniProt Q96RI1); experiment: Agonist activity at GST-tagged FXR LBD (187 to 472 residues) (unknown origin) assessed as FXR interaction with b-CPSSHSSLTERHKILHRLLQEGSPS-COOH by FRET assay
T1 sequence (Q96RI1 whole entry): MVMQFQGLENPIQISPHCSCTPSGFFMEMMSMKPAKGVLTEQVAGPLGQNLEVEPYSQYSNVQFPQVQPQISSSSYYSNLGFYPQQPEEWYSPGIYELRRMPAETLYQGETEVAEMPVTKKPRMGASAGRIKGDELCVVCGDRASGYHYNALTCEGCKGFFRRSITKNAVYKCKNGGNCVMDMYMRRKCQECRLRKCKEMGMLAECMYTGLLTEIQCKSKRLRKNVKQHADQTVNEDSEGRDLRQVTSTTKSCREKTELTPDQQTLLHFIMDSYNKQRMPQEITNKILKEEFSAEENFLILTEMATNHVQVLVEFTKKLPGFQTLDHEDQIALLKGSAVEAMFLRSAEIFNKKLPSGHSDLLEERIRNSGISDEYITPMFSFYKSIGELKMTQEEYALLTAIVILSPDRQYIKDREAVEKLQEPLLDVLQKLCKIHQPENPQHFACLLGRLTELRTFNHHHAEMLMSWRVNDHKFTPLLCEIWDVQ

[2] = target: T2, Bile acid receptor (Homo sapiens) (UniProt Q96RI1); experiment: Agonist activity at GST-tagged FXR LBD (187 to 472 residues) (unknown origin) assessed as FXR interaction with b-CPSSHSSLTERHKILHRLLQEGSPS-COOH by FRET assay relative to GW4064
T2 sequence (whole entry): T1 sequence (Q96RI1 whole entry)

Bile acid receptor [3] = target: T1, Bile acid receptor; experiment: Agonist activity at C-terminal Gal4-tagged human FXR (187 to 472 residues) expressed in HEK-293 cells co-expressing pFRluc by mammalian one hybrid assay; format: cell-based, HEK293
How it was run: (§1)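 Transient transfection of HEK293 cells with Gal4 DBD–human FXR LBD (187–472) chimera under CMV promoter plus pFRluc Gal4-driven firefly luciferase reporter. Cells treated with serial compound dilutions. EC50 from at least three experiments; efficacy is extrapolated maximum signal of the dose-response, GW4064 set to 100%.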

[4] = target: T2, Bile acid receptor (Homo sapiens); experiment: Agonist activity at C-terminal Gal4-tagged human FXR (187 to 472 residues) expressed in HEK-293 cells co-expressing pFRluc by mammalian one hybrid assay relative to GW4064; format: cell-based; details: HEK293; how it was run: as §1
Mus musculus [5] = experiment: Reduction in total cholesterol level in high fat diet enriched with cholesterol fed C57BL/6J mouse plasma at 10 mg/kg, po through gavage for 10 days measured after 4 hrs of final dosage relative to vehicle treated-control; format: functional, organism-based
How it was run: (§2)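 C57BL/6J mice pre-fed and kept on high fat diet (60% kcal fat) with 1% (w/w) cholesterol; 10 mg/kg by oral gavage for 10 days. Plasma total cholesterol and triglycerides taken at sacrifice 4 h after final dose, expressed as % change versus vehicle group.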

Mus musculus [6] = experiment: Reduction in total triglyceride level in high fat diet enriched with cholesterol fed C57BL/6J mouse plasma at 10 mg/kg, po through gavage for 10 days measured after 4 hrs of final dosage relative to vehicle treated-control; format: functional, organism-based; how it was run: as §2
[7] = Aqueous solubility of the compound; format: physicochemical; details: buffer
[8] = Permeability of the compound assessed as compound influx measured after 16 hrs by PAMPA assay; format: ADME
How it was run: (§3)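 PAMPA, 16 h at rt. Flux = [C_acceptor/(C_donor + C_acceptor)] × 100 × 2. Membrane enrichment = C_membrane × 2/(C_acceptor + C_donor), membrane phase extracted into a volume equal to the acceptor or donor compartment.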

[9] = Permeability of the compound assessed as compound enrichment in membrane compartment measured after 16 hrs by PAMPA assay relative to control; format: ADME; how it was run: as §3
[10] = Oral bioavailability in C57BL/6J mouse at 5 mg/kg; format: ADME, organism-based; details: in vivo
How it was run: (§4)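 Mice dosed 5 mg/kg orally and 1 mg/kg intravenously; bioavailability from both arms, all other parameters (AUC, Cmax, T1/2, Cl/F, Vd/F) calculated from the oral arm.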

[11] = Half life in C57BL/6J mouse at 5 mg/kg, po and 1 mg/kg, iv; format: ADME, organism-based; details: in vivo; how it was run: as §4
[12] = Apparent oral clearance in C57BL/6J mouse at 5 mg/kg; format: ADME, organism-based; details: in vivo; how it was run: as §4
[13] = Apparent oral volume of distribution in C57BL/6J mouse at 5 mg/kg; format: ADME, organism-based; details: in vivo; how it was run: as §4
[14] = AUC in C57BL/6J mouse at 5 mg/kg, po and 1 mg/kg, iv; format: ADME, organism-based; details: in vivo; how it was run: as §4
[15] = Cmax in C57BL/6J mouse at 5 mg/kg, po and 1 mg/kg, iv; format: ADME, organism-based; details: in vivo; how it was run: as §4

Row | EC50 (Bile acid receptor [1]) | Efficacy [2] | EC50 (Bile acid receptor [3]) | Efficacy [4] | solubility [7] | permeability [8] | fold change (FC) [9] | bioavailability [10] | half-life [11] | CL/F [12] | Vd/F [13] | AUC [14] | Cmax [15] | SMILES | Activity (Mus musculus [5]) | Activity (Mus musculus [6])
1 | 76 nM | 98% | 1370 nM | 34% |  |  |  |  |  |  |  |  |  | O=C(NCCS(=O)(=O)O)c1ccc(C2CC2c2ccc(OCc3c(-c4c(Cl)cccc4Cl)noc3C3CC3)cc2Cl)cc1 (racemic) |  | 
2 | 18 nM | 100% | 29 nM | 98% |  |  |  |  |  |  |  |  |  | O=C(O)c1cccc([C@@H]2C[C@H]2c2ccc(OCc3c(-c4c(Cl)cccc4Cl)noc3C3CC3)cc2Cl)c1 | inactive | inactive
3 | 10 nM | 103% | 14 nM | 73% | 165 µM (≈ 91.7 µg/mL) |  |  |  |  |  |  |  |  | O=C(O)c1cncc(C2CC2c2ccc(OCc3c(-c4c(Cl)cccc4Cl)noc3C3CC3)cc2Cl)c1 (stereo not given) |  | 
4 | 48 nM | 94% | 44 nM | 81% |  |  |  |  |  |  |  |  |  | CS(=O)(=O)NC(=O)c1ccc([C@@H]2C[C@H]2c2ccc(OCc3c(-c4c(Cl)cccc4Cl)noc3C3CC3)cc2Cl)cc1 |  | 
5 | 150 nM | 100% | 209 nM | 58% |  |  |  |  |  |  |  |  |  | O=C(O)CNC(=O)c1ccc(C2CC2c2ccc(OCc3c(-c4c(Cl)cccc4Cl)noc3C3CC3)cc2Cl)cc1 (racemic) |  | 
6 | 32 nM | 102% | 34 nM | 87% | 20 µM (≈ 11.1 µg/mL) | 17% | 33 | 53% | 60 min | 55 mL/min/kg | 4.7 L/kg | 800 ng·h/mL | 1060 ng/mL | O=C(O)c1cccc(C2CC2c2ccc(OCc3c(-c4c(Cl)cccc4Cl)noc3C3CC3)cc2Cl)c1 (racemic) |  | 
7 | 80 nM | 99% | 47 nM | 89% |  |  |  |  |  |  |  |  |  | O=C(O)c1ccc([C@@H]2C[C@H]2c2ccc(OCc3c(-c4c(Cl)cccc4Cl)noc3C3CC3)cc2Cl)cc1 |  | 
8 | 219 nM | 101% | 90 nM | 88% |  |  |  |  |  |  |  |  |  | O=C(O)c1cccc([C@H]2C[C@@H]2c2ccc(OCc3c(-c4c(Cl)cccc4Cl)noc3C3CC3)cc2Cl)c1 |  | 
9 | 66 nM | 101% | 57 nM | 68% |  |  |  |  |  |  |  |  |  | O=C(O)c1ccc(C2CC2c2ccc(OCc3c(-c4c(Cl)cccc4Cl)noc3C3CC3)cc2Cl)cn1 (stereo not given) |  | 
10 | 131 nM | 100% | 76 nM | 85% |  | 14% | 30 | 44% | 30 min | 85 mL/min/kg | 3.6 L/kg | 430 ng·h/mL | 280 ng/mL | O=C(O)c1ccc(C2CC2c2ccc(OCc3c(-c4c(Cl)cccc4Cl)noc3C3CC3)cc2Cl)cc1 (racemic) | Active | Active
11 | 90 nM | 100% | 44 nM | 88% |  |  |  |  |  |  |  |  |  | CS(=O)(=O)NC(=O)c1ccc(C2CC2c2ccc(OCc3c(-c4c(Cl)cccc4Cl)noc3C3CC3)cc2Cl)cc1 (racemic) |  | 
12 | 1090 nM | 100% | 186 nM | 71% |  |  |  |  |  |  |  |  |  | O=C(O)c1ccc([C@H]2C[C@@H]2c2ccc(OCc3c(-c4c(Cl)cccc4Cl)noc3C3CC3)cc2Cl)cc1 [PX-102] |  | 
13 | 24 nM | 105% | 63 nM | 71% | 192 µM (≈ 112 µg/mL) | 21% | 9 | 41% | 66 min | 190 mL/min/kg | 3.9 L/kg | 180 ng·h/mL | 96 ng/mL | O=C(O)c1ccc([C@H]2C[C@](O)(c3ccc(OCc4c(-c5c(Cl)cccc5Cl)noc4C4CC4)cc3Cl)C2)cc1 |  | 

Continued, compound first:

Row | SMILES | EC50 (Bile acid receptor [1]) | Efficacy [2] | EC50 (Bile acid receptor [3]) | Efficacy [4] | solubility [7] | permeability [8] | fold change (FC) [9] | bioavailability [10] | half-life [11] | CL/F [12] | Vd/F [13] | AUC [14] | Cmax [15] | Activity (Mus musculus [5]) | Activity (Mus musculus [6])
14 | CCO[C@]1(c2ccc(OCc3c(-c4c(Cl)cccc4Cl)noc3C3CC3)cc2Cl)C[C@H](c2cccc(C(=O)O)c2)C1 | 277 nM | 94% | 220 nM | 89% |  |  |  |  |  |  |  |  |  |  | 
15 | O=C(O)c1cccc(N2CC(O)(c3ccc(OCc4c(-c5c(Cl)cccc5Cl)noc4C4CC4)cc3Cl)C2)c1 | 54 nM | 97% |  | 94% |  | 27% | 40 |  |  |  |  |  |  |  | 
16 | Cn1nc(C(=O)O)c2ccc(C3CC3c3ccc(OCc4c(-c5c(Cl)cccc5Cl)noc4C4CC4)cc3Cl)cc21 (racemic) | 13 nM | 104% | 14 nM | 84% |  |  |  |  |  |  |  |  |  |  | 
17 | O=C(O)c1cccc([C@H]2C[C@](OCCO)(c3ccc(OCc4c(-c5c(Cl)cccc5Cl)noc4C4CC4)cc3Cl)C2)c1 | 373 nM | 97% | 377 nM | 68% |  |  |  |  |  |  |  |  |  |  | 
18 | CC(C)n1nc(C(=O)O)cc1[C@@H]1C[C@H]1c1ccc(OCc2c(-c3c(Cl)cccc3Cl)noc2C2CC2)cc1Cl | 4 nM | 101% | 4 nM | 79% |  |  |  |  |  |  |  |  |  |  | 
19 | O=C(O)c1cccc([C@H]2C[C@H](c3ccc(OCc4c(-c5c(Cl)cccc5Cl)noc4C4CC4)cc3Cl)C2)c1 | 24 nM | 100% | 15 nM | 89% |  | 0% | 319 |  |  |  |  |  |  |  | 
20 | CC(C)n1nc(C(=O)O)cc1C1CC1c1ccc(OCc2c(-c3c(Cl)cccc3Cl)noc2C2CC2)cc1Cl (racemic) | 7 nM | 102% | 6 nM | 81% | 158 µM (≈ 92.7 µg/mL) | 29% | 22 | 11% | 48 min | 83 mL/min/kg | 5.5 L/kg | 110 ng·h/mL | 160 ng/mL | Active | Active
21 | Clc1cc(OCc2c(-c3c(Cl)cccc3Cl)noc2C2CC2)ccc1C1CC1c1ccc(-c2nnn[nH]2)nc1 (stereo not given) | 131 nM | 101% | 111 nM | 79% |  |  |  |  |  |  |  |  |  |  | 
22 | O=C(O)c1cccc([C@H]2C[C@](O)(c3ccc(OCc4c(-c5c(Cl)cccc5Cl)noc4C4CC4)cc3Cl)C2)c1 | 29 nM | 100% | 25 nM | 79% |  | 24% | 27 | 49% | 36 min | 4.7 mL/min/kg | 0.3 L/kg | 8600 ng·h/mL | 9800 ng/mL | Active | Active
23 | Cn1nc(C(=O)O)c2ccc([C@H]3C[C@](O)(c4ccc(OCc5c(-c6c(Cl)cccc6Cl)noc5C5CC5)cc4Cl)C3)cc21 | 19 nM | 99% | 50 nM | 82% |  |  |  |  |  |  |  |  |  |  | 
24 | O=C(O)c1cccc([C@H]2C[C@@H](c3ccc(OCc4c(-c5c(Cl)cccc5Cl)noc4C4CC4)cc3Cl)C2)c1 | 77 nM | 99% | 92 nM | 88% |  |  |  |  |  |  |  |  |  |  | 
25 | CO[C@]1(c2ccc(OCc3c(-c4c(Cl)cccc4Cl)noc3C3CC3)cc2Cl)C[C@H](c2cccc(C(=O)O)c2)C1 | 79 nM | 93% | 102 nM | 75% |  |  |  |  |  |  |  |  |  |  | 
